Results on one compound are retold here after ChEMBL document CHEMBL1135423, “Acyl-protected hydroxylamines as spin label generators for EPR brain imaging” (J Med Chem, 2002).

Common to all, as to assay type: ADME, organism-based
Series [1] concerns Mus musculus. In words: Biodistribution of compound (oxidized form) in heart tissue, animals were sacrificed 10 minutes after dosing, in DMSO sol. The following applies: in vivo. In a few lines:
(§1)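 In female C3H HenMTV⁻ mice (6-8 weeks, 22-25 g; three per time point), compound was injected ip as 500 µL of 40 mM solution. Animals were killed 10 or 60 min later. Brain, heart, liver, kidney, spleen and blood were removed and each homogenized in ice-cold PBS. Nitroxide (oxidized form) was quantified by EPR signal intensity in the half of each homogenate not treated with ferricyanide.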

The test system of series [2] is Mus musculus. As to the kind of experiment: Biodistribution of compound (oxidized form) in blood tissues, animals were sacrificed 60 minutes after dosing, in DMSO sol. The settings on record: in vivo, 1 h. The gist of the method: as §1
For series [3], the system named is Mus musculus. In words: Biodistribution of compound (oxidized form) in spleen tissue, animals were sacrificed 10 minutes after dosing, in DMSO sol. The settings on record: in vivo. The gist of the method:
as §1

Series [4] relates to Mus musculus. In words: Biodistribution in mice as total concentration of both oxidized and reduced forms in brain tissues, animals were sacrificed 60 minutes after dosing, in DMSO sol. The settings on record: in vivo, 1 h. In a few lines:
(§2)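 Female C3H HenMTV⁻ mice (6-8 weeks old, 22-25 g; three per time point) were given an ip injection of 500 µL of 40 mM compound. They were euthanized at 10 or 60 min. Brain, heart, liver, kidney, spleen and blood were excised and each homogenized in ice-cold PBS. One half of each homogenate received K₃[Fe(CN)₆] (final 1 mM) to oxidize hydroxylamine to nitroxide. Total nitroxide plus hydroxylamine was read from EPR signal intensity.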

Series [5] concerns Mus musculus. As to the kind of experiment: Biodistribution in mice as total concentration of both oxidized and reduced forms in heart tissues, animals were sacrificed 60 minutes after dosing, in DMSO sol. The following applies: in vivo, 1 h. In a few lines: as §2
The test system of series [6] is Mus musculus. In words: Biodistribution in mice as total concentration of both oxidized and reduced forms in liver tissues, animals were sacrificed 60 minutes after dosing, in DMSO sol. The following applies: in vivo, 1 h. In a few lines: as §2
For series [7], the system named is Mus musculus. As to the kind of experiment: Biodistribution in mice as total concentration of both oxidized and reduced forms in blood tissues, animals were sacrificed 60 minutes after dosing, in DMSO sol. The following applies: in vivo, 1 h. The gist of the method:
as §2

The subject of series [8] is Mus musculus. In words: Biodistribution in mice as total concentration of both oxidized and reduced forms in spleen and animals were sacrificed 10 minutes after ip administration in DMSO solution. The settings on record: in vivo. The gist of the method: as §2
Series [9] concerns Mus musculus. As to the kind of experiment: Biodistribution in mice as total concentration of both oxidized and reduced forms in liver and animals were sacrificed 10 minutes after dosing, in DMSO sol. The settings on record: in vivo. The gist of the method:
as §2

Series [10] deals with Mus musculus. In words: Biodistribution of compound (oxidized form) in blood tissue, animals were sacrificed 10 minutes after dosing, in DMSO sol. The settings on record: in vivo. The gist of the method: as §1
Series [11] deals with Mus musculus. As to the kind of experiment: Biodistribution of compound (oxidized form) in brain tissue, animals were sacrificed 10 minutes after dosing, in DMSO sol. The following applies: in vivo. The gist of the method: as §1
Series [12] has as its system Mus musculus. As to the kind of experiment: Biodistribution of compound (oxidized form) in kidney tissue, animals were sacrificed 60 minutes after dosing, in DMSO sol. The settings on record: in vivo, 1 h. In a few lines: as §1
In series [13] the test system is Mus musculus. In words: Biodistribution of compound (oxidized form) in kidney tissue, animals were sacrificed 10 minutes after dosing, in DMSO sol. The settings on record: in vivo. The gist of the method:
as §1

Series [14] deals with Mus musculus. In words: Biodistribution of compound (oxidized form) in heart tissue, animals were sacrificed 60 minutes after dosing, in DMSO sol. The settings on record: in vivo, 1 h. The gist of the method:
as §1

The subject of series [15] is Mus musculus. As to the kind of experiment: Biodistribution of compound (oxidized form) in brain tissue, animals were sacrificed 60 minutes after dosing, in DMSO sol. The following applies: in vivo, 1 h. In a few lines:
as §1

For series [16], the system named is Mus musculus. As to the kind of experiment: Biodistribution in mice as total concentration of both oxidized and reduced forms in kidney and animals were sacrificed 10 minutes after dosing, in DMSO sol. The following applies: in vivo. In a few lines:
as §2

For series [17], the system named is Mus musculus. As to the kind of experiment: Biodistribution in mice as total concentration of both oxidized and reduced forms in spleen tissues, animals were sacrificed 60 minutes after dosing, in DMSO sol. The following applies: in vivo, 1 h. The gist of the method:
as §2

Series [18] concerns Mus musculus. In words: Biodistribution of compound (oxidized form) in liver tissues, animals were sacrificed 60 minutes after dosing, in DMSO sol. The settings on record: in vivo, 1 h. The gist of the method: as §1
Series [19] deals with Mus musculus. As to the kind of experiment: Biodistribution in mice as total concentration of both oxidized and reduced forms in blood and animals were sacrificed 10 minutes after ip administration in DMSO solution. The settings on record: in vivo. The gist of the method:
as §2

The test system of series [20] is Mus musculus. As to the kind of experiment: Biodistribution of compound (oxidized form) in liver tissue, animals were sacrificed 10 minutes after dosing, in DMSO sol. The following applies: in vivo. In a few lines:
as §1

Series [21] has as its system Mus musculus. In words: Biodistribution of compound (oxidized form) in spleen tissues, animals were sacrificed 60 minutes after dosing, in DMSO sol. The settings on record: in vivo, 1 h. The gist of the method:
as §1

Series [22] has as its system Mus musculus. As to the kind of experiment: Biodistribution in mice as total concentration of both oxidized and reduced forms in kidney tissues, animals were sacrificed 60 minutes after dosing, in DMSO sol. The following applies: in vivo, 1 h. In a few lines: as §2
For series [23], the system named is Mus musculus. As to the kind of experiment: Biodistribution of compound (total concentration of both oxidized and reduced forms) in brain tissues, animals were sacrificed 10 minutes after dosing, in DMSO. The following applies: in vivo. The gist of the method: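 Female C3H HenMTV⁻ mice (6-8 weeks old, 22-25 g; three per time point) got one i.p. injection of 500 µL of 40 mM compound. They were euthanized at 10 or 60 min. Organs and blood were excised and homogenized separately in ice-cold PBS. One half of each homogenate received K₃[Fe(CN)₆] (final 1 mM) to oxidize hydroxylamine. Total nitroxide plus hydroxylamine was quantified by EPR signal intensity.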

In series [24] the test system is Mus musculus. As to the kind of experiment: Biodistribution in mice as total concentration of both oxidized and reduced forms in heart tissues, animals were sacrificed 10 minutes after dosing, in DMSO sol. The settings on record: in vivo. In a few lines: as §2

For `COC(=O)C1CC(C)(C)N(OC(C)=O)C(C)(C)C1`, the Biodistribution in [1] is 0 nM (g of tissue)-1; in series [2], 0 nM (g of tissue)-1; in series [3], 0 nM (g of tissue)-1; in series [4], 25 nM (g of tissue)-1; in [5] it was 25 nM (g of tissue)-1; in [6], 30 nM (g of tissue)-1. Moreover, the Biodistribution in [7] is 25 nM (g of tissue)-1; in series [8], 100 nM (g of tissue)-1; in [9], 50 nM (g of tissue)-1; in series [10], 0 nM (g of tissue)-1; in [11], 2 nM (g of tissue)-1; in series [12], 0 nM (g of tissue)-1. Besides, the Biodistribution in series [13] is reported as 0 nM (g of tissue)-1; in series [14], 0 nM (g of tissue)-1; in [15], 5 nM (g of tissue)-1; in series [16] it was 400 nM (g of tissue)-1; in series [17], 25 nM (g of tissue)-1; in series [18], 0 nM (g of tissue)-1. Further, the Biodistribution is 100 nM (g of tissue)-1 in series [19]; 0 nM (g of tissue)-1 in series [20]; 0 nM (g of tissue)-1 in series [21]; 25 nM (g of tissue)-1 in series [22]; 0 nM (g of tissue)-1 in series [23]; 10 nM (g of tissue)-1 in series [24].
